High-throughput results as filed in PubChem.
KCNQ1 act = potentiators or activators of KCNQ1 channel, primary screen, cell-based, thallium flux, high-throughput | Potassium voltage-gated channel subfamily KQT member 1 (Homo sapiens), P51787 | CHO-K1 KCNQ1, thallium flux FluxOR fluorescence; hits give high values | B-score at 10 µM | 0.35% of 310,000 active | AID 2648, 2010;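 active = fluorescence ratio B-score, a plate-corrected score, at least three library SD, with initial intensity B-score within 5 SD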
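Assay system: CHO-K1 cells stably expressing KCNQ1. Medium: assay buffer for compound exposure, DMSO matched across wells. Timing: 37 °C overnight plating, 90-min dark dye load, 20-min compound pretreatment. Signal: kinetic FluxOR fluorescence, 10 s baseline plus 110 s post-stimulus.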
KCNQ1 inh = inhibitors of human KCNQ1 channel, primary screen, cell-based, thallium flux, high-throughput; Potassium voltage-gated channel subfamily KQT member 1 (Homo sapiens), P51787; CHO-K1 KCNQ1, FluxOR thallium flux fluorescence; hits give high values; B-score at 10 µM; 1.3% of 310,000 active; AID 2642, 2010;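 active = compounds whose thallium flux B-score, printed positive for inhibition, exceeds three library SD while starting fluorescence stays within three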;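 note: channel opened by potassium depolarization with thallium stimulus after 20 min compound exposure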
Cl transport mod = KCC2 cotransporter modulators, thallium flux, primary screen, cell-based, HEK293 KCC2, FluoZin-2 fluorescence, MLSMR; AID 1456, 2008; KCC2 cells, thallium flux FluoZin-2 fluorescence; 2.2% of 190,000 active; B-score of Tl+ flux slope (higher = more flux/activation; lower = inhibition) at 10 µM;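 active = thallium flux slope and its plate-corrected score both differing from the plate sample mean at a set confidence after two filtering rounds, in either direction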;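 note: slope of fluorescence scaled to starting intensity during 10 to 20 s after thallium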
hERG rescue = hERG rescue from dofetilide block, primary screen, cell-based, CHO-hERG, FluxOR thallium flux, dofetilide IC70; dofetilide IC70 present; 0.51% of 310,000 active; AID 1511, 2009; activation (rescue from dofetilide block), less the hit threshold, % at 10 µM;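 active = activation above the mean of controls blocked by dofetilide plus 5 SD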;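 note: thallium influx through hERG after potassium depolarization seen as dye fluorescence rise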
Target sequence (Q12809 whole entry, looked up): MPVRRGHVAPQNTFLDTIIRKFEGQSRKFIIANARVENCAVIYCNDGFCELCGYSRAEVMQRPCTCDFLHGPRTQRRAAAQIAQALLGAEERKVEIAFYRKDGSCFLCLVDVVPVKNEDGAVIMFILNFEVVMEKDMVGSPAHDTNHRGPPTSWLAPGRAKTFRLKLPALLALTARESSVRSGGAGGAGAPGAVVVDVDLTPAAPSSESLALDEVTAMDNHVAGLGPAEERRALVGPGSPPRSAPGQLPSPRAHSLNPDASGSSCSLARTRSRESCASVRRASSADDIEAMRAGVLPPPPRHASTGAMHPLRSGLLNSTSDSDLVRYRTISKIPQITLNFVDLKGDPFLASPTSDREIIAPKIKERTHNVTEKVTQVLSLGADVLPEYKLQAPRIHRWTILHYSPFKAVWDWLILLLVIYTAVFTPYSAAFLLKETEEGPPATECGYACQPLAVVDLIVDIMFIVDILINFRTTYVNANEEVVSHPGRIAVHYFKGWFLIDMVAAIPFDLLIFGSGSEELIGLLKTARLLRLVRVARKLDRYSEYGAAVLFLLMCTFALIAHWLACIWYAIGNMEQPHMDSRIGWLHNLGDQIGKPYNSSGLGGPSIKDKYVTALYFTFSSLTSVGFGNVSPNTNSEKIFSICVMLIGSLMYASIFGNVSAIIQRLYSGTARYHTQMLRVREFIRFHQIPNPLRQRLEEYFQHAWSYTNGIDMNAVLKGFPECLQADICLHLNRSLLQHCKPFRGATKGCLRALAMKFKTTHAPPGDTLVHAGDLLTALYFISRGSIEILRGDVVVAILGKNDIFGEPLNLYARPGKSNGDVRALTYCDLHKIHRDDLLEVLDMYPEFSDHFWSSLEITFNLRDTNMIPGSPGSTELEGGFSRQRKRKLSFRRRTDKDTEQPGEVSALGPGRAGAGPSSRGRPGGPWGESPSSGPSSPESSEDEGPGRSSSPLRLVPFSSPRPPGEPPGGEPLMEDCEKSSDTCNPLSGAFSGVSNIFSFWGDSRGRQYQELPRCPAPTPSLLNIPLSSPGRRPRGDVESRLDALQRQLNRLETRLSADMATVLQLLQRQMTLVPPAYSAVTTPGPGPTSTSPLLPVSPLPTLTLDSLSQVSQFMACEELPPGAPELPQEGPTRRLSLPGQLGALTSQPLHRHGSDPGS
KCNK9 block = KCNK9 potassium channel inhibitors, primary screen, HEK293 cells, thallium flux. B-score at 10 µM. 1.2% of 310,000 active. Potassium channel subfamily K member 9 (Homo sapiens), Q9NPC2. FluxOR thallium flux fluorescence; hits give low values;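 active = ratio B-score over 3 SD below the library mean, with starting fluorescence within 5 SD of its mean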;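 note: negative B-score means less thallium flux so channel inhibition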
KCNK3 block = human KCNK3 channel inhibitors, primary screen, CHO cells, FluxOR thallium flux, B-score. Potassium channel subfamily K member 3 (Homo sapiens), O14649. FluxOR fluorescence; hits give low values. B-score at 10 µM. 0.84% of 340,000 active. AID 602410, 2012;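 active = B-score under library mean minus 4 SD, starting fluorescence ratio at most library mean plus 5 SD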;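 note: more negative B-score means stronger inhibition of thallium flux through KCNK3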
KCC2 secondary = KCC2 modulators in sodium-free buffer, confirmation, cell-based, HEK293 KCC2, thallium flux, secondary assay. shares compounds with Cl transport mod. FluoZin2 fluorescence; hits give high values. normalised thallium flux (F/F0 slope) at 10 µM. 15% of 3,700 active;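 active = thallium flux slope above the same plate's solvent-only control mean plus 3 SD; inconclusive = the two replicate wells disagree; inactive = no significant difference from solvent-only control wells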
KCC2 bumet counter = thallium flux persisting under bumetanide in KCC2 cells, confirmation, counter-screen for KCC2 modulator project, cell-based, HEK293 KCC2, FluoZin2, secondary assay 3; shares compounds with Cl transport mod; HEK293-KCC2 + bumetanide/ouabain; hits give high values; normalized thallium flux at 10 µM; 49% of 3,700 active; AID 1714, 2009;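 active = thallium entry rate above the same plate's blocked-transporter control wells by more than 3 SD; inconclusive = the two repeat wells disagree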;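 note: raw slope of fluorescence over initial fluorescence between 10 and 20 s after thallium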
KCC2 secondary2 = KCC2 modulators without ouabain present, confirmation, cell-based, HEK293 KCC2, thallium flux, FluoZin2, secondary assay 2; normalized thallium flux at 10 µM; shares compounds with Cl transport mod; thallium flux FluoZin2 fluorescence; actives lie on both sides; F/F0 rise rate, 10–20 s post-thallium; 23% of 3,700 active;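 active = thallium flux slope more than 3 SD above or below the plate's solvent-only control mean, mostly below; inconclusive = the two repeat wells disagreed; inactive = no significant shift from solvent-only controls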
HEK293 Tl flux = thallium flux modulation in parental HEK cells, confirmation, counter-screen for KCC2 modulator project, cell-based, counterscreen 1; HEK293 parental cells, thallium flux FluoZin2, ouabain; baseline-ratio fluorescence slope, 10–20 s after thallium; thallium flux rate (normalised fluorescence) at 10 µM; shares compounds with Cl transport mod; 46% of 3,700 active; AID 1716, 2009;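 active = thallium flux rate significantly above the same plate's solvent-only control wells, beyond their mean plus 3 SD; inconclusive = the two replicate wells gave conflicting results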
KCC2 ouabain = KCC2 inhibitors and activators, ouabain retest, confirmation, HEK-KCC2 cells. shares compounds with Cl transport mod. HEK293-KCC2, thallium flux FluoZin2 fluorescence; bidirectional: low = inhibitor, high = activator. raw Tl+ flux slope (below DMSO = inhibition, above = activation) at 10 µM. 48% of 3,700 active. AID 1717, 2009;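 active = thallium flux slope beyond 3 SD from same-plate DMSO control mean in most replicates, usually higher, sometimes lower; inconclusive = repeat tests gave conflicting results; inactive = no significant difference from controls in most replicates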;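 note: slope of initial-normalized fluorescence between seconds 10 and 20 after thallium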
HEK counter2 = native HEK Tl+ uptake effects, second counter-screen – HEK cells, counterscreen 2, counter-screen for KCC2 modulator project, confirmation; shares compounds with Cl transport mod; HEK293 parental, thallium flux FluoZin-2 fluorescence slope; thallium flux slope at 10 µM; 33% of 3,700 active;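 active = thallium flux slope above the same plate's solvent-control mean plus 3 SD in both duplicate wells; inconclusive = duplicate wells that disagreed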;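 note: run without ouabain in cells lacking the KCC2 cotransporter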
Hits are given with their value. The list is not random: actives were taken first. Their share in the collection is about 4.1%.

`CC1Cc2ccccc2N1C(=S)NC(=O)c1ccco1` (stereo not given) gave KCNQ1 act inactive, KCNQ1 inh inactive, Cl transport mod 26, hERG rescue 6.7, KCNK9 block inactive, KCNK3 block inactive, KCC2 secondary 0.012, KCC2 bumet counter 0.056, KCC2 secondary2 0.042, HEK293 Tl flux 0.039, KCC2 ouabain 0.049 and HEK counter2 0.029.
For CNC(=S)N/N=C/c1c(Cl)cccc1Cl the results were KCNQ1 act inactive, KCNQ1 inh inactive, Cl transport mod 5.38, hERG rescue inactive, KCNK9 block inactive, KCNK3 block inactive, KCC2 secondary inactive, KCC2 bumet counter 0.014, KCC2 secondary2 inactive, HEK293 Tl flux 0.0156, KCC2 ouabain inactive and HEK counter2 0.0134.
Screening CCn1cc(/C=C(\NC(=O)c2ccccc2OC)C(=O)NCCCN2CCOCC2)c2ccccc21 returned KCNQ1 act inactive, KCNQ1 inh inactive, hERG rescue inactive, KCNK9 block inactive and KCNK3 block inactive.
`COc1ccccc1-c1nnc2sc(COc3ccccc3)nn12` gave KCNQ1 act inactive, KCNQ1 inh inactive, Cl transport mod inactive, hERG rescue inactive, KCNK9 block inactive, KCNK3 block inactive, KCC2 secondary inactive, KCC2 bumet counter inconclusive, KCC2 secondary2 0.024, HEK293 Tl flux 0.00636, KCC2 ouabain 0.0148 and HEK counter2 inconclusive.
Screening Cc1ccc(C)c(S(=O)(=O)N2CCN(C(=O)Cc3ccc(S(=O)(=O)N4CCOCC4)s3)CC2)c1 returned KCNQ1 act inactive, KCNQ1 inh inactive, hERG rescue inactive, KCNK9 block inactive and KCNK3 block inactive.
Screening Cc1nc(N2CCOCC2)c2c3c(sc2n1)CCC3 returned KCNQ1 act inactive, KCNQ1 inh inactive, Cl transport mod 14, hERG rescue inactive, KCNK9 block inactive, KCNK3 block inactive, KCC2 secondary inactive, KCC2 bumet counter 0.017, KCC2 secondary2 inactive, HEK293 Tl flux 0.016, KCC2 ouabain 0.032 and HEK counter2 0.011.
For C/C(N)=C(/C#N)C(=O)CSc1cc(C)c2cc(C)cc(C)c2n1 the results were KCNQ1 act inactive, KCNQ1 inh inactive, Cl transport mod 4.1, hERG rescue inactive, KCNK9 block inactive, KCNK3 block inactive, KCC2 secondary inactive, KCC2 bumet counter inactive, KCC2 secondary2 inactive, HEK293 Tl flux inconclusive, KCC2 ouabain inactive and HEK counter2 inactive.
Screening CN(C(=S)NC(=O)C1(C)CC1(Cl)Cl)c1ccccc1 (stereo not given) returned KCNQ1 act inactive, KCNQ1 inh inactive, Cl transport mod 5.1, hERG rescue inactive, KCNK9 block inactive, KCNK3 block inactive, KCC2 secondary 0.022, KCC2 bumet counter 0.026, KCC2 secondary2 inconclusive, HEK293 Tl flux 0.02, KCC2 ouabain 0.027 and HEK counter2 0.02.
`CN(NS(=O)(=O)c1ccc(Cl)cc1)c1nc(C(F)(F)F)nc2ccccc12` gave KCNQ1 act inactive, KCNQ1 inh inactive, Cl transport mod -2.93, hERG rescue inactive, KCNK9 block -7.61, KCNK3 block inactive, KCC2 secondary inactive, KCC2 bumet counter inactive, KCC2 secondary2 inactive, HEK293 Tl flux inconclusive, KCC2 ouabain inactive and HEK counter2 inactive.
`CC(NC(=O)CSCc1ccc(Br)cc1)c1ccccc1` (stereo not given) gave KCNQ1 act inactive, KCNQ1 inh inactive, Cl transport mod inactive, hERG rescue inactive, KCNK9 block inactive and KCNK3 block inactive.
O=C(c1cnn2c(C(F)(F)F)cc(-c3ccccc3)nc12)N1CCCCC1c1cccnc1 (stereo not given) was read as KCNQ1 act inactive, KCNQ1 inh inactive, Cl transport mod inactive, hERG rescue inactive, KCNK9 block inactive, KCNK3 block inactive, KCC2 secondary inactive, KCC2 bumet counter inactive, KCC2 secondary2 inactive, HEK293 Tl flux 0.00539, KCC2 ouabain inactive and HEK counter2 inactive.
`COC(=O)[C@]1(C)N[C@H](CN(C)S(=O)(=O)c2ccc(F)cc2)[C@@H]2C(=O)N(C)C(=O)[C@@H]21` gave KCNK3 block inactive.
`Cc1cc(Br)c(Oc2cc(NN3CCCCC3)c([N+](=O)[O-])cc2[N+](=O)[O-])c(Br)c1` gave KCNK3 block inactive.
Screening COc1ccc(S(=O)(=O)Nc2ccc3c(c2)C(=O)N([C@H](C)CO)C[C@H](C)[C@@H](CN(C)S(C)(=O)=O)O3)cc1 returned KCNK3 block inactive.
Screening Cc1cccc(NC2=NC(=S)N(CC#N)C23CCCCC3)c1 returned KCNQ1 act inactive, KCNQ1 inh inactive, Cl transport mod inactive, hERG rescue inactive, KCNK9 block inactive and KCNK3 block inactive.
Cc1ccc(C(C(=O)NCc2ccccc2)N(Cc2cccs2)C(=O)c2ccc3c(c2)OCCO3)cc1 (stereo not given) was read as KCNQ1 act inactive, KCNQ1 inh inactive, Cl transport mod inactive, hERG rescue inactive, KCNK9 block inactive and KCNK3 block inactive.
